The test system of data set [1] is MEF. The experiment in a line: Antiproliferative activity against CHOP-knock out MEF cells after 16 hrs by luminescence assay. The conditions noted are these: Mus musculus. Type of data set: functional, cell-based. In outline:
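Wildtype and Chop-knockout murine embryonic fibroblasts given test agent in dose-response for 16 h. Proliferation read by an ATP-based luminescent assay. Chop-null cells tested up to 20 μM; four independent experiments, triplicate samples.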

Data set [2] concerns MEF. The experiment in a line: Antiproliferative activity against wild-type MEF cells after 16 hrs by luminescence assay. The class given is functional, cell-based. The note with it: Mus musculus. In outline: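 Wild-type murine embryonic fibroblasts, run alongside a Chop-knockout MEF line, exposed to compound in dose-response for 16 h. Proliferation read by ATP-based luminescence. EC50 reported in μM ± SEM.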

Data set [3] in a line: Tmax in CD-1 mouse at 30 mg/kg, ip. The class given is ADME, organism-based. On the set-up: dose 30 mg/kg, route intraperitoneal. The note with it: in vivo. In outline: (§1)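 Male CD-1 mice, single IP dose of 30 mg/kg, 3 mice per group. Plasma concentrations determined at 7 intervals over 8 h.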
The nature of data set [4]: Cytotoxicity against human Fa2N-4 cells assessed as cell viability after 24 hrs by luminescence assay. Type of data set: cell-based. The conditions noted are these: fa2n-4, 24 h.
The test system of the next data set is A253. Description: Antiproliferative activity against human A253 cells after 24 hrs. The class given is functional, cell-based. In outline: (§2)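 Oral squamous cell carcinoma panel cells treated with increasing concentrations of test agent for 24 h in dose-response proliferation assays.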
The next data set deals with HN6. Description: Antiproliferative activity against human HN6 cells after 24 hrs. Type of data set: functional, cell-based. In outline: as §2
For the next data set, the system named is H460/T800. The experiment in a line: Antiproliferative activity against human H460/T800 cells after 24 hrs. The class given is functional, cell-based.
Data set [5] relates to Plasma. The experiment in a line: Plasma protein binding in human plasma after 4 hrs by LC/MS/MS method. The class given is ADME, cell-free.
A short description of data set [6]: Antiproliferative activity against human HN30 cells after 24 hrs. Type of data set: functional. In outline:
as §2

For the next data set, the system named is Liver. The experiment in a line: Metabolic stability in mouse liver microsomes after 60 mins by LC/MS/MS method. The class given is ADME. The note with it: 1 h. In general terms: Liver microsomes are vesicles of endoplasmic reticulum, rich in cytochrome P450 enzymes.
The nature of data set [7]: Antiproliferative activity against human HN12 cells after 24 hrs. Type of data set: functional. In outline:
as §2

The nature of data set [8]: Aqueous solubility of the compound in pION buffer by UV-spectrophotometry. The class given is physicochemical. In outline: (§3)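 Solubility measured in PBS and pION buffer across a biologically relevant pH range.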
For data set [9], the target named is Sodium-dependent dopamine transporter (Homo sapiens) (UniProt Q01959). The experiment in a line: Displacement of [125I] RTI-55 from human recombinant DAT expressed in CHOK1 cells after 3 hrs. The class given is cell-based. The note with it: CHO-K1, concentration not given here. In outline:
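Profiled at 10 μM within a 67-target panel of GPCRs, nuclear receptors, transporters and ion channels. Significant inhibition defined as >50% at a single target.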

Data set [10] concerns Plasma. Description: Stability in mouse plasma assessed as compound remaining after 180 mins by LC/MS/MS method. The class given is ADME, cell-free. The note with it: 3 h.
The subject of data set [11] is UMSCC23. The experiment in a line: Induction of XBP1 mRNA expression in human UM-SCC-23 cells at 0.04 to 20 uM after 6 hrs by qRT-PCR analysis. Type of data set: functional, cell-based. In outline:
(§4)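 UMSCC23 cells treated in dose-response for 6 h, then lysed. UPR and CHOP target gene transcripts measured by qRT-PCR, with tunicamycin as ER-stress positive control.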
For orientation: Real-time PCR tracks product formation cycle by cycle.

The test system of data set [12] is UMSCC23. Description: Induction of ERCC1 mRNA expression in human UM-SCC-23 cells at 0.04 to 20 uM after 6 hrs by qRT-PCR analysis. The class given is functional, cell-based. In outline:
as §4

The subject of data set [13] is UMSCC23. Description: Induction of CHOP mRNA expression in human UM-SCC-23 cells at 20 uM after 6 hrs by qRT-PCR analysis. Type of data set: functional, cell-based. In outline: as §4
The test system of data set [14] is UMSCC23. Description: Induction of CHOP mRNA expression in human UM-SCC-23 cells at 0.04 to 20 uM after 6 hrs by qRT-PCR analysis. Type of data set: functional, cell-based. In outline:
as §4

The nature of data set [15]: Plasma protein binding in mouse plasma after 4 hrs by LC/MS/MS method. The note with it: read-out: PPB (converted). Type of data set: ADME, cell-free.
Data set [16] has as its system UMSCC23. The experiment in a line: Induction of XBP1 mRNA expression in human UM-SCC-23 cells at 20 uM after 6 hrs by qRT-PCR analysis. Type of data set: functional, cell-based. In outline: as §4
In data set [17] the test system is UMSCC23. The experiment in a line: Induction of GADD34 mRNA expression in human UM-SCC-23 cells at 0.04 to 20 uM after 6 hrs by qRT-PCR analysis. Type of data set: functional, cell-based. In outline: as §4
The nature of data set [18]: Cmax in CD-1 mouse at 30 mg/kg, ip. The class given is ADME, organism-based. On the set-up: dose 30 mg/kg, route intraperitoneal. The conditions noted are these: in vivo. In outline:
as §1

The subject of a further data set is Liver microsome. Description: Metabolic stability in human liver microsomes after 60 mins by LC/MS/MS method. The conditions noted are these: 1 h. Type of data set: ADME.
Data set [19] is described as follows: Permeability of the compound at pH 5 to 7.4 by PAMPA. The class given is ADME. In outline: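 PAMPA model of passive transcellular permeability, donor compartment at pH 5.0, 6.2 and 7.4. Compound concentration in the compartments determined by UV spectroscopy.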
(In general: In PAMPA a lipid-coated filter parts donor from acceptor wells.)

Data set [20] is described as follows: Aqueous solubility of the compound in PBS buffer by UV-spectrophotometry. The class given is physicochemical. In outline:
as §3

Data set [21] in a line: Antiproliferative activity against human UM-SCC-23 cells after 24 hrs. Type of data set: functional, UMSCC23. In outline:
as §2

The nature of data set [22]: Stability in human plasma assessed as compound remaining after 180 mins by LC/MS/MS method. The conditions noted are these: read-out: Stability. The class given is ADME, cell-free.

This is an account of results in ChEMBL document CHEMBL3352780, “Discovery of Sulfonamidebenzamides as Selective Apoptotic CHOP Pathway Activators of the Unfolded Protein Response” (ACS Med Chem Lett, 2014).

Molecules are shown by their SMILES. Activity calls are given as the source filed them.

Sequence of Sodium-dependent dopamine transporter (Homo sapiens) (Q01959 whole entry): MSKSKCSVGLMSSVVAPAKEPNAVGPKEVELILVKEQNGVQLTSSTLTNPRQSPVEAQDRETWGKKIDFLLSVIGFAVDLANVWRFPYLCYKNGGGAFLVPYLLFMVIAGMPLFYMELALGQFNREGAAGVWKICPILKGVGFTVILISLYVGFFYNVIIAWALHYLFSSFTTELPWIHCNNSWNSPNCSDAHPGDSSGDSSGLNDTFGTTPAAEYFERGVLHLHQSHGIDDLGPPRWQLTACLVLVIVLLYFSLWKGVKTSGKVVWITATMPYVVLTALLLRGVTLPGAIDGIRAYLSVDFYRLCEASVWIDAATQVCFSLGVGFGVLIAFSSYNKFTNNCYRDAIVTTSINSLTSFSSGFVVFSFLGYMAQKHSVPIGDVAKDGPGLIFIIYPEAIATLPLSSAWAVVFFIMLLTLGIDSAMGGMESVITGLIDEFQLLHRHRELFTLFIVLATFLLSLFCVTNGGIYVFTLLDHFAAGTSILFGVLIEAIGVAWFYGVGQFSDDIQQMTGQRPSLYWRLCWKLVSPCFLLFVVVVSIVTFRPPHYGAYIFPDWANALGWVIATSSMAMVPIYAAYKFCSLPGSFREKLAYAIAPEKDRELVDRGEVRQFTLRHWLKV

On to `CC1CCN(S(=O)(=O)c2ccc(NC(=O)c3ccc([N+](=O)[O-])o3)cc2)CC1`, for which the EC50 (in general, the concentration at which the effect is half-maximal) with MEF [1] was determined as 16.3 µM; with MEF [2], 4.6 µM.
On the same counts, the results for `O=C(Nc1ccc(S(=O)(=O)N2CCCCC2)cc1)c1ccc([N+](=O)[O-])o1` are over 20 µM and 7.8 µM.
On the same counts, the results for `O=C(Nc1ccc(S(=O)(=O)N2CCC(F)CC2)cc1)c1ccc([N+](=O)[O-])o1` are over 20 µM and 17.5 µM.
Regarding `CC1(C)CCN(S(=O)(=O)c2ccc(NC(=O)c3ccc([N+](=O)[O-])o3)cc2)CC1`, the figures for the EC50 in the data set with MEF [1] and in the data set with MEF [2] were 9.2 µM and 3 µM, respectively.
Consider `O=C(Nc1ccc(S(=O)(=O)N2CCC(Cl)CC2)cc1)c1ccc([N+](=O)[O-])o1`, for which, in data set [3], the Tmax – broadly, the time from dosing to the highest level – is 10.2 min. The Activity is 11 µM in data set [4], 9 µM in [6], 7.2 µM in data set [7] and 7.3 µM in data set [21]. The outcome in the data set on A253, with HN6, in the data set on H460/T800, in the data set with UMSCC23 [12], in the data set on UMSCC23 [13] and with UMSCC23 [16] was inactive. In addition, the EC50 is over 20 µM in the data set on MEF [1] and 4.8 µM in the data set on MEF [2]. This compound also yielded a PPB in the data set with Plasma [5] of over 99%. Also, the Stability entry in the data set with Liver is reported as “Unstable”; in the data set on Plasma [10], 52%; in the data set on Liver microsome, “Unstable”. Also, the solubility result in data set [8] and in [20] was “soluble” each time. In data set [9], the inhibition (as a rule, the drop in the measured response relative to a control, in per cent) is 68%. Besides, the outcome with UMSCC23 [11], in the data set with UMSCC23 [14] and with UMSCC23 [17] was Active. The fraction unbound at 4 h in data set [15] was 0.16. Also, in data set [18], the Cmax – broadly, the maximum level reached in the sampled fluid or tissue – came out at 140 nM. For the same compound, in data set [19], the permeability entry is given as “permeable”. In data set [22], the remaining at 3 h is 86%.
Take `CC(C)(C)C1CCN(S(=O)(=O)c2ccc(NC(=O)c3ccc([N+](=O)[O-])o3)cc2)CC1`: the EC50 was found to be 2.1 µM in the data set with MEF [1] and 1.4 µM in the data set on MEF [2].
